From ChEMBL document CHEMBL3407479, “Structure-activity relationship for the oxadiazole class of antibiotics” (J Med Chem, 2015)
Converted amounts (≈) assume the structure as drawn. The source made the active and inactive calls. No cut-off for these calls is given here.

Columns and labels:
[1] = Distribution phase half life in ICR mouse at 20 mg/kg, po; format: ADME, organism-based; parameters: dose 20 mg/kg, route oral; conditions: in vivo, read-out: alphat1/2 (converted)
HepG2 = assay: Cytotoxicity against human HepG2 cells assessed as cell viability after 16 hrs by XTT assay; format: cell-based; conditions: HepG2, 16 h
Method in brief: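 HepG2 cells were run in triplicate in an XTT viability assay. IC50 was derived from the concentration–response data.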

Mus musculus [2] = assay: AUC (0 to 24 hrs) in ICR mouse at 20 mg/kg, iv; format: ADME, organism-based, Plasma; parameters: time < 24 hr, dose 20 mg/kg, route intravenous; conditions: in vivo
Bacillus cereus = assay: Antibacterial activity against Bacillus cereus ATCC 13061 after 16 to 20 hrs by broth microdilution method; format: functional
[3] = system: Staphylococcus haemolyticus; assay: Antibacterial activity against Staphylococcus haemolyticus ATCC 29970 after 16 to 20 hrs by broth microdilution method; format: functional
Enterococcus faecium [4] = assay: Antibacterial activity against Enterococcus faecium NCTC 7171 after 16 to 20 hrs by broth microdilution method; format: functional
Streptococcus pyogenes = assay: Antibacterial activity against Streptococcus pyogenes ATCC 49399 after 16 to 20 hrs by broth microdilution method; format: functional
Enterococcus faecium [5] = assay: Ratio of MBC to MIC for Enterococcus faecium NCTC 7171; format: functional
Mus musculus [6] = assay: AUC (0 to 24 hrs) in ICR mouse at 20 mg/kg, po; format: ADME, organism-based, Plasma; parameters: time < 24 hr, dose 20 mg/kg, route oral; conditions: in vivo
Staphylococcus aureus [7] = assay: Antibacterial activity against vancomycin/methicillin-resistant Staphylococcus aureus VRS1 clinical isolate after 16 to 20 hrs by broth microdilution method; format: functional
Staphylococcus aureus [8] = assay: Antibacterial activity against methicillin-resistant Staphylococcus aureus ATCC 27660 in ICR mouse peritonitis infection model assessed as survival rate at 20 mg/kg, iv administered at 0.5 and 7.5 hrs post infection measured for 48 hrs; format: functional, organism-based; parameters: dose 20 mg/kg
Method in brief: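 Female ICR mice, 6–8 weeks, ~20 g, n = 6 per group. Bacteria at 10^8 cfu/mL mixed 1:1 with 10% mucin just before use; 0.5 mL given ip (final 5×10^7 cfu/mL, 5% mucin). Compound at 20 mg/kg iv by tail vein, twice, at 30 min and 7.5 h post-infection. […] Survivors counted at 48 h.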

[9] = AUC (0 to infinity) in ICR mouse at 20 mg/kg, po; format: ADME, organism-based; parameters: time infinity, dose 20 mg/kg, route oral; conditions: plasma
Staphylococcus aureus [10] = assay: Antibacterial activity against methicillin-resistant Staphylococcus aureus ATCC 27660 in po dosed ICR mouse peritonitis infection model assessed as survival rate administered at 1 hr post infection; format: functional; conditions: ATCC 27660, po
Method in brief: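 Female ICR mice, 6–8 weeks, given 0.5 mL ip of S. aureus (final 5×10^7 cfu/mL in 5% mucin). Six mice per dose level; a single oral dose at 1 h post-infection.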

[11] = Tmax in ICR mouse at 20 mg/kg, po; format: ADME, organism-based; parameters: dose 20 mg/kg, route oral; conditions: in vivo
[12] = Plasma protein binding in human at 10 uM after 6 hrs by equilibrium dialysis assay; format: ADME, cell-free
[13] = AUC (0 to infinity) in ICR mouse at 20 mg/kg, iv; format: ADME, organism-based; parameters: time infinity, dose 20 mg/kg, route intravenous; conditions: plasma
[14] = Terminal half life in ICR mouse at 20 mg/kg, iv; format: ADME, organism-based; parameters: dose 20 mg/kg, route intravenous; conditions: in vivo, read-out: beta t1/2 (converted)
Staphylococcus aureus [15] = assay: Antibacterial activity against methicillin-sensitive Staphylococcus aureus ATCC 29213 after 16 to 20 hrs by broth microdilution method; format: functional
[16] = system: Staphylococcus epidermidis; assay: Antibacterial activity against Staphylococcus epidermidis ATCC 35547 after 16 to 20 hrs by broth microdilution method; format: functional
Enterococcus faecalis [17] = assay: Antibacterial activity against vancomycin-resistant Enterococcus faecalis 99 clinical isolate after 16 to 20 hrs by broth microdilution method; format: functional
[18] = Elimination half life in ICR mouse at 20 mg/kg, po; format: ADME, organism-based; parameters: dose 20 mg/kg, route oral; conditions: in vivo, read-out: beta t1/2 (converted)
[19] = Primary phase half life in ICR mouse at 20 mg/kg, iv; format: ADME, organism-based; parameters: dose 20 mg/kg, route intravenous; conditions: in vivo, read-out: alphat1/2
[20] = Cmax in ICR mouse at 20 mg/kg, po; format: ADME, organism-based; parameters: dose 20 mg/kg, route oral; conditions: in vivo
Streptococcus oralis = assay: Antibacterial activity against Streptococcus oralis ATCC 9811 after 16 to 20 hrs by broth microdilution method; format: functional
Staphylococcus aureus [21] = assay: Antibacterial activity against methicillin-resistant Staphylococcus aureus ATCC 27660 in iv dosed ICR mouse peritonitis infection model assessed as survival rate administered at 0.5 and 7.5 hrs post infection; format: functional; conditions: ATCC 27660, iv
[22] = Clearance in ICR mouse at 20 mg/kg, iv; format: ADME, organism-based; parameters: dose 20 mg/kg, route intravenous; conditions: in vivo
[23] = Volume of distribution in ICR mouse at 20 mg/kg, iv; format: ADME, organism-based; parameters: dose 20 mg/kg, route intravenous; conditions: in vivo
Staphylococcus aureus [24] = assay: Bactericidal activity against methicillin-sensitive Staphylococcus aureus ATCC 29213 after 48 hrs; format: functional; conditions: ATCC 29213, 48 h
Staphylococcus aureus [25] = assay: Antibacterial activity against methicillin-resistant Staphylococcus aureus ATCC 27660 in po dosed ICR mouse peritonitis infection model assessed as survival rate administered at 0.5 and 7.5 hrs post infection; format: functional; conditions: ATCC 27660, po
[26] = AUC (0 to 8 hrs) in ICR mouse at 50 mg/kg, iv; format: ADME, organism-based; parameters: time < 8 hr, dose 50 mg/kg, route intravenous; conditions: plasma
Staphylococcus aureus [27] = assay: Antibacterial activity against vancomycin/methicillin-resistant Staphylococcus aureus VRS2 clinical isolate after 16 to 20 hrs by broth microdilution method; format: functional
Staphylococcus aureus [28] = assay: Antibacterial activity against mecA-positive, ciprofloxacin/gentamicin/oxacillin/penicillin/linezolid-resistant Staphylococcus aureus NRS120 after 16 to 20 hrs by broth microdilution method; format: functional
Bacillus licheniformis = assay: Antibacterial activity against Bacillus licheniformis ATCC 12759 after 16 to 20 hrs by broth microdilution method; format: functional
Staphylococcus aureus [29] = assay: Antibacterial activity against mecA-positive, methicillin/oxacillin/tetracycline-resistant and vancomycin/linezolid susceptible Staphylococcus aureus COL after 16 to 20 hrs by broth microdilution method; format: functional
Enterococcus faecalis [30] = assay: Antibacterial activity against Enterococcus faecalis ATCC 29212 after 16 to 20 hrs by broth microdilution method; format: functional
Enterococcus faecium [31] = assay: Antibacterial activity against vancomycin-resistant Enterococcus faecium 106 clinical isolate after 16 to 20 hrs by broth microdilution method
Enterococcus faecium [32] = assay: Antibacterial activity against vancomycin-susceptible Enterococcus faecium 119-39A clinical isolate after 16 to 20 hrs by broth microdilution method; format: functional
Staphylococcus aureus [33] = assay: Antibacterial activity against mecA-positive, ciprofloxacin/gentamicin/oxacillin/penicillin/linezolid-resistant Staphylococcus aureus NRS119 after 16 to 20 hrs by broth microdilution method; format: functional
Staphylococcus aureus [34] = assay: Antibacterial activity against mecA-positive, methicillin/oxacillin/tetracycline-resistant and vancomycin/linezolid susceptible Staphylococcus aureus ATCC 27660 after 16 to 20 hrs by broth microdilution method; format: functional
Enterococcus faecalis [35] = assay: Antibacterial activity against vancomycin-susceptible Enterococcus faecalis 201 clinical isolate after 16 to 20 hrs by broth microdilution method; format: functional

FC(F)(F)c1ccc(Oc2ccc(-c3noc(-c4ccc5[nH]ccc5c4)n3)cc2)cc1
half-life [1]: 15.9 h
IC50 (HepG2): 75.7 µg/mL (≈ 180 µM)
AUC (Mus musculus [2]): 3140 µg·min/mL
MIC (Bacillus cereus): 16 µg/mL (≈ 38 µM)
MIC [3]: 8 µg/mL (≈ 19 µM)
MIC (Enterococcus faecium [4]): 2 µg/mL (≈ 4.75 µM)
MIC (Streptococcus pyogenes): 64 µg/mL (≈ 152 µM)
Ratio (Enterococcus faecium [5]): 2
AUC (Mus musculus [6]): 3060 µg·min/mL
MIC (Staphylococcus aureus [7]): 1 µg/mL (≈ 2.37 µM)
Activity (Staphylococcus aureus [8]): Active
AUC(0-inf) [9]: 67700 ng·h/mL
ED50 (Staphylococcus aureus [10]): 3.1 mg/kg
Tmax [11]: 6 h
PPB [12]: 98.2%
AUC(0-inf) [13]: 58700 ng·h/mL
half-life [14]: 9.6 h
MIC (Staphylococcus aureus [15]): 2 µg/mL (≈ 4.75 µM)
MIC [16]: 4 µg/mL (≈ 9.49 µM)
MIC (Enterococcus faecalis [17]): 16 µg/mL (≈ 38 µM)
half-life [18]: 18.6 h
half-life [19]: 32.4 s
Cmax [20]: 2340 ng/mL
MIC (Streptococcus oralis): 128 µg/mL (≈ 304 µM)
ED50 (Staphylococcus aureus [21]): 7.6 mg/kg
clearance [22]: 5.68 mL/min/kg
Vd [23]: 4.73 L/kg
MBC (Staphylococcus aureus [24]): 2 µg/mL (≈ 4.75 µM)
ED50 (Staphylococcus aureus [25]): 1.7 mg/kg

Oc1ccc(-c2nc(-c3ccc(Oc4ccc(C(F)(F)F)cc4)cc3)no2)cc1
AUC(0-t) at 8 h [26]: 44200 ng·h/mL
MIC (Staphylococcus aureus [27]): 2 µg/mL (≈ 5.02 µM)
MIC (Staphylococcus aureus [28]): 2 µg/mL (≈ 5.02 µM)
IC50 (HepG2): 25.8 µg/mL (≈ 64.8 µM)
MIC (Bacillus cereus): 2 µg/mL (≈ 5.02 µM)
MIC [3]: 2 µg/mL (≈ 5.02 µM)
MIC (Enterococcus faecium [4]): 2 µg/mL (≈ 5.02 µM)
MIC (Streptococcus pyogenes): 32 µg/mL (≈ 80.3 µM)
MIC (Staphylococcus aureus [7]): 2 µg/mL (≈ 5.02 µM)
MIC (Bacillus licheniformis): 2 µg/mL (≈ 5.02 µM)
MIC (Staphylococcus aureus [29]): 2 µg/mL (≈ 5.02 µM)
MIC (Enterococcus faecalis [30]): 2 µg/mL (≈ 5.02 µM)
PPB [12]: 99.9%
MIC (Enterococcus faecium [31]): 2 µg/mL (≈ 5.02 µM)
MIC (Enterococcus faecium [32]): 1 µg/mL (≈ 2.51 µM)
MIC (Staphylococcus aureus [15]): 1 µg/mL (≈ 2.51 µM)
MIC [16]: 2 µg/mL (≈ 5.02 µM)
MIC (Enterococcus faecalis [17]): 2 µg/mL (≈ 5.02 µM)
MIC (Staphylococcus aureus [33]): 2 µg/mL (≈ 5.02 µM)
MIC (Staphylococcus aureus [34]): 2 µg/mL (≈ 5.02 µM)
MIC (Enterococcus faecalis [35]): 2 µg/mL (≈ 5.02 µM)
MIC (Streptococcus oralis): 32 µg/mL (≈ 80.3 µM)
